Bioassay records from PubChem BioAssay.
T cruzi repl: blocks replication of Trypanosoma cruzi. T. cruzi beta-gal in NIH3T3, luminescence, 90 h. inhibition, % (no concentration beside the values). 300,000 compounds, 1.4% hits;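 active = mean inhibition across valid replicates above about 55%, limit read from the data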;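 note: signal also drops with host cell toxicity which is not excluded here; 0% = plate median of DMSO wells and 100% = zero luminescence signal; higher percent means less beta-gal luminescence so fewer parasites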
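compound dosing = single 50 nL compound addition per well in DMSO | material = NIH/3T3 host cells with β-galactosidase reporter T. cruzi | input = 5,000 host fibroblasts per well | timing = ≥90 h infection period, 3 h prior cell attachment | read-out basis = percent inhibition of parasite-derived β-gal signal | detection = GalScreen β-gal luminescence, detergent lysis, 60 min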
SKKanGAS inh: inhibitors of SKKanGAS S. pyogenes growth in kanamycin (SK-promoter or general growth effect) | BacTiter-Glo, 6 h | inhibition, % at 7.5 µM | AID 1662 | 300,000 compounds, 1.3% hits;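 active = mean replicate score, as percent of positive control median, at least 50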;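 note: strain carries kanamycin resistance gene driven by streptokinase promoter and grows in 40 µg/ml kanamycin; loss of luminescence reflects streptokinase promoter inhibition or plain growth inhibition; 0% = median of DMSO wells and 100% = positive control at its reference dose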
Mdm2-MdmX inh: disrupts the human Mdm2-MdmX interaction. O15151+Q00987. SaOS-2 split-luciferase Mdm2/MdmX complementation, luminescence. inhibition, % at 8 µM. 330,000 compounds, 3% hits. AID 485346;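 active = inhibition of at least 50% at 8 µM in the primary screen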
Target sequence (O15151 whole entry, looked up): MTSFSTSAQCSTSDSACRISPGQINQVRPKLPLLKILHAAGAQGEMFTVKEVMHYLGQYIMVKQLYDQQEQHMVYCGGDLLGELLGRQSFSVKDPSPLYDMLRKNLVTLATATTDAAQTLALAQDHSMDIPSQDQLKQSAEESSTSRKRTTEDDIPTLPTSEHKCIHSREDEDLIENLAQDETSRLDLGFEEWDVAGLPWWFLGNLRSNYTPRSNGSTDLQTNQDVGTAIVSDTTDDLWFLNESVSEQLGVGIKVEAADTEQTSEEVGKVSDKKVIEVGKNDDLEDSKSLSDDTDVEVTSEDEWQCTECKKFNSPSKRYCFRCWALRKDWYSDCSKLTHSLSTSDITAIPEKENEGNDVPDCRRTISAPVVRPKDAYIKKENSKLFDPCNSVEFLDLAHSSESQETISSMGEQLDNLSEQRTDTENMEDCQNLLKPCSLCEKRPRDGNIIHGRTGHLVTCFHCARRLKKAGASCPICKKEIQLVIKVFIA
Target sequence (Q00987 whole entry, looked up): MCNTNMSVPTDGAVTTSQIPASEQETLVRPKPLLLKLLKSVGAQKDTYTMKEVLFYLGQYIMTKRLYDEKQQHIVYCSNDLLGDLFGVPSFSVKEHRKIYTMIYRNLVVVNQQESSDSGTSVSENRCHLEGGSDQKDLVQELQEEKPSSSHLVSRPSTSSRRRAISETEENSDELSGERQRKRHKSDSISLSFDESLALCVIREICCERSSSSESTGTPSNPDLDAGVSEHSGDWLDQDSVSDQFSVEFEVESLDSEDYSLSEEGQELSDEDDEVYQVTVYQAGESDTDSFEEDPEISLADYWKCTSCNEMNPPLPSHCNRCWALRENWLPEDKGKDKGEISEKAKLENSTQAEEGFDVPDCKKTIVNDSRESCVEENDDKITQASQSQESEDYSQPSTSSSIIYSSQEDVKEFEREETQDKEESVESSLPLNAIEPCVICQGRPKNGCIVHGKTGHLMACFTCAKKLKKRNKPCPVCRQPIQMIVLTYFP
Beta cell apopt: blocks beta cell apoptosis. protection from apoptosis, % (test concentration not listed). 300,000 compounds, 0.8% hits. INS-1E cytokine-induced death, ATP luminescence, 48 h; percent of positive-control rescue, neutral wells zero;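 active = Every replicate reaches about 75%, or at least half do and their mean reaches it too, limit read from the data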;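 note: 0% = cytokine-treated negative control wells and 100% = positive control rescue; higher means more ATP so stronger rescue from cytokine killing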
CSC inhib: cancer stem cell inhibition; cancer stem cell-like cells viability, luminescence; inhibition, % at 7.5 µM; 300,000 compounds, 1.1% hits; AID 2717; in the data active = inhibition above about 75%; tested in HMLE shEcad cells
Calb FLC: C. albicans growth modulation with fluconazole; C. albicans CaCi-2 + fluconazole, Alamar Blue growth, 48 h; growth inhibition, % (test concentration not listed); 300,000 compounds, 0.57% hits;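 active = growth inhibition above about 58% in most replicates, limit read from the data, passing the limit was not always enough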;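 note: all wells also contain fluconazole at 8 µg/ml as a sub-toxic cotreatment; 0% = median of DMSO wells and 100% = median of geldanamycin control wells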
Starred values were filed as active, the others as inactive; ? = inconclusive; . = not tested or not shown. This is a sample that favours compounds with a hit; in the whole collection about 5.7% have one here.

SMILES | T cruzi repl | SKKanGAS inh | Mdm2-MdmX inh | Beta cell apopt | CSC inhib | Calb FLC
O=[N+]([O-])c1cc(S(=O)(=O)N2CCCC2)ccc1O | 0 | -4 | 2 | 2 | -12 | 35
CCOc1cc(/C=N/Nc2ccc(C(=O)O)cc2)ccc1OC(=O)c1ccccc1C | -7 | 75* | 2 | 6 | 4 | 20
Cc1csc2nc(SCC(=O)Nc3ccccc3F)[nH]c(=O)c12 | -17 | 8 | 48 | 8 | 16 | 63
Cc1nc(NC(=O)c2c(-c3ccccc3)noc2C)sc1C(=O)N(C)C | . | . | -2 | 4 | 24 | 120*
O=C(N/N=C/c1ccc(Br)cc1)c1ccccc1-n1cccc1 | 5 | 5 | 24 | 6 | 45 | -1
Cc1cc(N2C(=O)C(O)=C(C(=O)c3cc4ccccc4o3)C2c2ccc(Br)cc2)no1 (configuration not stated) | -7 | 87* | 17 | -1 | 6 | 40
COc1ccc2[nH]c(C)c(CCN(Cc3cccs3)C(=S)Nc3ccccc3)c2c1 | 58* | 10 | 24 | 17 | -12 | -1
CCC(C)n1ncn(-c2ccc(N3CCN(c4ccc(O)cc4)CC3)cc2)c1=O (configuration not stated) | -17 | 1 | -6 | 3 | 104* | 5
Cc1cccc(C(=O)Nc2ccc(C(=O)Nc3ccc(O)cc3)cc2)c1 | -3 | 0 | 29 | 2 | 95* | 4
O=C1c2ccc3c4c(ccc(c24)C(=O)N1CCCCO)C(=O)N(CCCCO)C3=O | 68* | 27 | . | . | . | 67
CCOc1ccccc1Nc1nnc(SCC(=O)NC2CCS(=O)(=O)C2)s1 (configuration not stated) | . | . | -3 | -3 | -1 | .
Clc1cccc(OCc2nc(-c3ccncc3)n[nH]2)c1 | -6 | -1 | 15 | -4 | 22 | 30
O=C(c1cc2ccccc2cc1O)N1CCCC1 | 10 | -2 | 14 | -2 | -16 | -3
COc1ccc(C(=O)/C=C/c2ccc(OCc3ccccc3)cc2)cc1CSCC(=O)O | -4 | 36 | 5 | 3 | 79* | -9
Cn1c(=O)c2ccccc2n(Cc2cccc(F)c2)c1=O | 5 | -3 | 1 | 4 | 0 | 16
Cc1cc(C(=O)NCC(c2ccco2)N2CCCC2)c2ccccc2n1 (configuration not stated) | . | . | 6 | 6 | . | .
Cc1ccc(N(CC(=O)NC2CCCCC2)C(=O)CNC(=O)c2ccco2)c(C)c1 | 4 | -3 | -11 | -2 | -12 | 2
CN(CC(=O)Nc1ccc(F)c(F)c1F)C(=O)C1CCN(C(=O)Nc2ccccc2)CC1 | -10 | -3 | 9 | . | -10 | -5
O=S(=O)(NCC(c1cccnc1)N1CCN(c2ccccc2)CC1)c1cc(F)ccc1F (configuration not stated) | 76* | 2 | 3 | 2 | 18 | -4
Cc1ccc(-c2nnc(Nc3ccccc3)c3ccccc23)cc1S(=O)(=O)NCC1CCCO1 (configuration not stated) | 25 | 18 | 36 | 12 | -9 | 61*
O=C(N/N=C/c1cc(Br)cc(Br)c1O)c1ccncc1 | -4 | 69* | 18 | 79* | -6 | ?
COc1ccc(NS(=O)(=O)c2cc(NC(=O)c3ccc(=O)[nH]c3)ccc2N2CCOCC2)cc1 | -24 | 4 | 7 | -5 | . | -7
Cc1cc(C)n2nc(Sc3ncccc3[N+](=O)[O-])nc2n1 | -10 | 2 | -9 | -17 | -10 | -3
COC(=O)c1cnc(N2CCCN(S(=O)(=O)c3ccc(C(F)(F)F)cc3)CC2)nc1C(F)(F)F | 55* | 8 | -28 | -1 | 11 | 4
CN(/N=C/c1ccc(Cl)cc1Cl)c1ncc(Cl)cc1C(F)(F)F | 5 | 76* | 21 | 4 | 7 | -10
SMILES | T cruzi repl | SKKanGAS inh | Mdm2-MdmX inh | Beta cell apopt | CSC inhib | Calb FLC
CCC(=O)Nc1ccc(NC(=O)c2oc3ccccc3c2C)cc1 | 35 | -13 | 19 | 3 | -1 | -21
CCN(CC(=O)Nc1ccc(NC(C)=O)cc1)C(=O)/C=C/c1ccc([N+](=O)[O-])cc1 | -6 | 2 | 16 | 7 | -12 | 6
CN(C)C(CNC(=O)c1ccco1)c1cccs1 (configuration not stated) | -7 | 1 | -3 | 0 | -18 | 3
Cc1cc(N/N=C/c2ccc(O)c(C)c2O)nc(-c2ccccc2O)n1 | 59* | 58* | . | 16 | 113* | 16
CCc1ccc(C2c3[nH]c4ccccc4c3CCN2C(=O)CN2CCN(CC)CC2)cc1 (configuration not stated) | 40 | 3 | 30 | 12 | 23 | -10
O=C(Nc1ccc(N2CCCC2)c(Cl)c1)c1ccc(Br)o1 | 55* | 6 | -35 | 23 | 1 | -9
CCOC(=O)N1CCN(S(=O)(=O)c2ccc(C(=O)N(CCN(C)C)c3nc4ccc(Cl)cc4s3)cc2)CC1 | 76* | 13 | -10 | 2 | 7 | -32
CCCN(CCC)C(=O)c1cc([N+](=O)[O-])cc2c1-c1ccc([N+](=O)[O-])cc1C2=C(C#N)C#N | 80* | 8 | 24 | ? | 52 | 19
CCOC(=O)c1csc(Nc2nc3ccc(F)cc3s2)n1 | ? | 53* | -4 | 22 | 34 | 3
O=C(CN1C(=O)COc2ccc(S(=O)(=O)N3CCOCC3)cc21)NCc1ccco1 | 2 | 2 | 0 | 0 | -8 | 1
O=C1NC[C@@H](c2ccccc2)OC(=O)[C@H](Cc2ccc(F)cc2)C/C=C\C[C@@H]1CC(=O)N(CCO)Cc1ccccc1 | . | . | 32 | 0 | 6 | .
COc1ccc(CCN2CC(C(=O)NCCCn3nc(C)cc3C)CCC2=O)cc1 (configuration not stated) | -11 | -1 | 12 | 7 | -5 | 1
CCOC(=O)c1ccc(-c2ccc3c(=O)c4ccccc4n(C)c3c2)cc1F | 4 | 65* | 21 | 5 | -1 | -16
CN(c1ccccc1)S(=O)(=O)c1cccc(NC(=O)C2=NNC(=O)CC2)c1 | . | . | 11 | 2 | 10 | .
CCN(c1ccccc1)S(=O)(=O)c1cccc(C(=O)NCc2ccccn2)c1 | 0 | -7 | 9 | . | -14 | -1
O=C(CN1CCN(Cc2ccc(Cl)cc2)CC1)N/N=C/c1ccccc1F | -13 | -5 | 12 | . | 0 | -6
CSc1cc(-c2ccccc2)n(C)c(=O)c1C#N | 9 | -14 | 4 | 1 | -2 | 104*
O=C1Nc2cc(C(=O)N3CCc4ccccc4C3)ccc2S/C1=C\c1ccccc1 | 10 | 36 | 21 | 2 | 118* | 0
O=C(NNC(=O)c1cccnc1Cl)c1ccc(F)cc1 | 0 | -7 | 0 | -7 | -9 | 1
COc1cc(Cl)cc(/C=C/c2ccc3cccc(O)c3n2)c1OC | 47 | 87* | 49 | 25 | 46 | -4
CC1(C)CC[C@]2(CO)[C@@H](O)C[C@]3(C)C(=CCC4[C@@]5(C)CC[C@H](O)C(C)(C)C5CC[C@]43C)[C@@H]2C1 (some centres not stated) | 43 | 23 | -31 | 11 | 102* | -1
COc1cccc(CNc2cccc3cccnc23)c1O | 13 | -2 | 4 | 14 | 12 | -19
CCc1ccccc1NC(=S)NCCSc1ccc(Cl)cc1 | 39 | 50* | 8 | -3 | 20 | -8
CCN1CCCc2cc(CN(CCN3CCOCC3)C(=S)Nc3ccc(OC)c(Cl)c3)ccc21 | 59* | 4 | -1 | -1 | -11 | 2
